Active and inactive are the calls of the source. No cut-off for these calls is given here.
How the values were obtained:
[1] = molecular target: Small conductance calcium-activated potassium channel protein 3 (Rattus norvegicus, UniProt P70605); assay: (§1) Inhibition of Wistar rat recombinant SK3 channel expressed in HEK293 cells by whole cell patch clamp technique; format: cell-based
How it was run: (§2)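 Whole-cell patch clamp on HEK293 cells stably expressing rat SK3. Extracellular solution contains 4 mM K+. Pipette Ca2+ is buffered at 400 nM. Kd comes from single-concentration kinetics experiments (n = independent experiments), reported as mean ± SEM.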

[2] = molecular target: Small conductance calcium-activated potassium channel protein 3 (Rattus norvegicus) (UniProt P70605); assay: as §1; format: cell-based; how it was run: as §2
[3] = molecular target: T1, Small conductance calcium-activated potassium channel protein 3 (Homo sapiens, UniProt Q9UGI6); assay: Inhibition of human SK3 channel by inside-out patch clamp technique
[4] = molecular target: Small conductance calcium-activated potassium channel protein 2 (Homo sapiens, UniProt Q9H2S1); assay: Inhibition of human SK2 channel by inside-out patch clamp technique
[5] = molecular target: Small conductance calcium-activated potassium channel protein 1 (Homo sapiens, UniProt Q92952); assay: Inhibition of human SK1 channel by inside-out patch clamp technique
[6] = molecular target: T1, Small conductance calcium-activated potassium channel protein 3; assay: Inhibition of human SK3 channel expressed in HEK293 cells assessed as Ca2+ induced current after drug wash out by whole cell patch clamp technique in presence of bicuculline methobromide; format: cell-based
How it was run: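 Whole-cell SK3 current is measured every 5 s at 0 mV from voltage ramps (-120 to +30 mV). Pipette Ca2+ is buffered at 400 nM. Inhibition is followed to steady state (about 5 min) and then washed out. Bicuculline methobromide (100 µM) is applied for 20 s during the wash. Kd is fitted from the kinetics.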

[7] = molecular target: T1, Small conductance calcium-activated potassium channel protein 3; assay: Inhibition of wild type human SK3 channel expressed in HEK293 cells assessed as Ca2+ sensitivity by inside-out patch clamp technique; format: cell-based
How it was run: (§3)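 Inside-out patches from HEK293 cells transiently transfected (lipofectamine) with hSK3 or hSK3(Q493A;D495A), recorded 2-4 days after transfection. Patches are exposed to a series of Ca2+-buffered solutions. Currents are normalized to the current induced by 10 µM Ca2+, and Hill fits give EC50(Ca2+) and nH. Mean ± SEM.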

HEK293 = assay: Inhibition of human SK3 channel Q493A;D495A mutant expressed in HEK293 cells at 300 nM by whole cell assay; format: cell-based
[8] = molecular target: T1, Small conductance calcium-activated potassium channel protein 3; assay: Inhibition of wild type human SK3 channel expressed in HEK293 cells; format: cell-based
[9] = Inhibition of human SK3 channel Q493A;D495A mutant expressed in HEK293 cells assessed as Ca2+ sensitivity by inside-out patch clamp technique; format: cell-based; how it was run: as §3
[10] = molecular target: T1, Small conductance calcium-activated potassium channel protein 3; assay: Inhibition of wild type human SK3 channel expressed in HEK293 cells at 300 nM by whole cell assay; format: cell-based
[11] = Inhibition of human SK3 channel Q493A;D495A mutant expressed in HEK293 cells; format: cell-based

T1 sequence (Q9UGI6 whole entry): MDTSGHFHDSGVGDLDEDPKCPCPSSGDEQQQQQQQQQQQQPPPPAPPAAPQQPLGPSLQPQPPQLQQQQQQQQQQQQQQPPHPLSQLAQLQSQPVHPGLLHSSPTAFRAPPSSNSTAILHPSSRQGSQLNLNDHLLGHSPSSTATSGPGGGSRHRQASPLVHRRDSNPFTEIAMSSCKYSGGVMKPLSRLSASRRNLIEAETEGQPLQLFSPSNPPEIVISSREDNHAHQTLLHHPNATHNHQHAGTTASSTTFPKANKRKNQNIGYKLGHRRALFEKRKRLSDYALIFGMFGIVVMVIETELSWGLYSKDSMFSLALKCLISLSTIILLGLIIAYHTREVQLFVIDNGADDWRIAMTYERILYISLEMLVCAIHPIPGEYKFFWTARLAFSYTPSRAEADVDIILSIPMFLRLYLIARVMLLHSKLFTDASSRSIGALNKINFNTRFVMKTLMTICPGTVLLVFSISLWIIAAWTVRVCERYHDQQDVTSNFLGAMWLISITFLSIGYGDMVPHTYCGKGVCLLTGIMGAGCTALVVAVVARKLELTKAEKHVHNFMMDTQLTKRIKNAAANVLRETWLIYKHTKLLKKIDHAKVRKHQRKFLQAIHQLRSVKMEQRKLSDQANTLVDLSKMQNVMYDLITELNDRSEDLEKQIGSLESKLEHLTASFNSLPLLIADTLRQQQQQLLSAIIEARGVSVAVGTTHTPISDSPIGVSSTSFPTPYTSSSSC
Small conductance calcium-activated potassium channel protein 3 (Rattus norvegicus), sequence (P70605 whole entry): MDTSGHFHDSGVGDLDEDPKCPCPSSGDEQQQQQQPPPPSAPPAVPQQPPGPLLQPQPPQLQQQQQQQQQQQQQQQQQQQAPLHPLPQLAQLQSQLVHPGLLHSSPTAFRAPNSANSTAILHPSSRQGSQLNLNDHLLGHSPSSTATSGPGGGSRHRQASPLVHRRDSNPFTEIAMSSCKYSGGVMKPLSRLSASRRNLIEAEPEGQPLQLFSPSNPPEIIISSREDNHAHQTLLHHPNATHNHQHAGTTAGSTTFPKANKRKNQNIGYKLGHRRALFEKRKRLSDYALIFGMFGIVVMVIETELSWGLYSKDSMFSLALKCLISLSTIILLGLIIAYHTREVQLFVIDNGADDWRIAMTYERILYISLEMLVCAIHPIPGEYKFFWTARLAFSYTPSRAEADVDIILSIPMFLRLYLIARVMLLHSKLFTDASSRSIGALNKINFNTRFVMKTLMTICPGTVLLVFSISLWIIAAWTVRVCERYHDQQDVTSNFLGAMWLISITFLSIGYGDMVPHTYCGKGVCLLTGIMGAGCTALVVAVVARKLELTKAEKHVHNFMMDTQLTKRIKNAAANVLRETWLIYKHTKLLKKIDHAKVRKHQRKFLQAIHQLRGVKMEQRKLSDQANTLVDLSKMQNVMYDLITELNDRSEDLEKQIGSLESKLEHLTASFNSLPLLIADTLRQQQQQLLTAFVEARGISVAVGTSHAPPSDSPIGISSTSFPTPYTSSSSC
Small conductance calcium-activated potassium channel protein 3 (Rattus norvegicus, UniProt P70605), sequence (P70605 whole entry): as above
Small conductance calcium-activated potassium channel protein 2, sequence (Q9H2S1 whole entry): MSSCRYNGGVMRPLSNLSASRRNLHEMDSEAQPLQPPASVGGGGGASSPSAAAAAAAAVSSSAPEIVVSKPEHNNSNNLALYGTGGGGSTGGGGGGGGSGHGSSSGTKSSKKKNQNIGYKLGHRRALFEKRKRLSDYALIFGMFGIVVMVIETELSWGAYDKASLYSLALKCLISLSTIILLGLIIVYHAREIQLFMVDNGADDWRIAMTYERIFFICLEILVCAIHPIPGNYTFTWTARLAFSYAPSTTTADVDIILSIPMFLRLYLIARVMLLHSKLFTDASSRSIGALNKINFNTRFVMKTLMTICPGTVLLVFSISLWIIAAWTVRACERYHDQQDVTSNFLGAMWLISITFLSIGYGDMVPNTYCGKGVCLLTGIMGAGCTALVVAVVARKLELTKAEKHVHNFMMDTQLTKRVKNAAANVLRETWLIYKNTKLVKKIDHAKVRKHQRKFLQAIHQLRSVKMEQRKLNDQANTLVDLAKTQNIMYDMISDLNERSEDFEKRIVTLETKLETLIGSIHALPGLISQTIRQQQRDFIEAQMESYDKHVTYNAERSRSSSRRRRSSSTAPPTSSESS
Small conductance calcium-activated potassium channel protein 1, sequence (Q92952 whole entry): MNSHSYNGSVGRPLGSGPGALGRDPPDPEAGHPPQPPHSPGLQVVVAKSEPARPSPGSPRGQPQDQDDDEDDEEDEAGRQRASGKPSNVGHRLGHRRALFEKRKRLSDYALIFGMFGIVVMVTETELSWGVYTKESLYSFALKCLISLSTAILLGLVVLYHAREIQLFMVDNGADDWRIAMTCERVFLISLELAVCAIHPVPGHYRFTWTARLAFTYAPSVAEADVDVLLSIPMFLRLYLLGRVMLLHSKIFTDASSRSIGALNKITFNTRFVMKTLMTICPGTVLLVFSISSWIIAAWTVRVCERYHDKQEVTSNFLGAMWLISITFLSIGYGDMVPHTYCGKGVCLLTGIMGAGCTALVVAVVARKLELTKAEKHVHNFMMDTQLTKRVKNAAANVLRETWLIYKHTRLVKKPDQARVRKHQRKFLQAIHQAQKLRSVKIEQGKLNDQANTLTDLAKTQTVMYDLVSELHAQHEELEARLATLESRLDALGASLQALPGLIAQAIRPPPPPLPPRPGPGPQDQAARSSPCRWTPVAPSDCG

SMILES	Kd [1]	also measured
c1ccc2c(c1)c1cc[n+]2CCCCC[n+]2ccc(c3ccccc32)NCCCCCN1	0.43 nM	–
O=C1Nc2c(ccc(Cl)c2Cl)/C1=N\O	–	Activity [2]: Active
c1ccc2c(c1)CCN(c1nc3ccccc3[nH]1)C2	14000 nM	–
CC1CCC(Nc2nc3ccccc3[nH]2)c2ccccc21 (stereo not given)	32 nM	–
Cc1cc(C)c2c(c1)C(Nc1nc3ccccc3[nH]1)CCC2 (stereo not given)	33 nM	–
Clc1cc2c(cc1Cl)C(Nc1nc3ccccc3[nH]1)CCC2 (stereo not given)	9.1 nM	Kd [3]: 60 nM; Kd [4]: 47 nM; Kd [5]: 54 nM; Kd [6]: 7.8 nM; EC50 [7]: 1810 nM
COc1cc2c3cc1Oc1cc(ccc1O)C[C@@H]1c4c(cc(OC)c(O)c4Oc4ccc(cc4)C[C@@H]3N(C)CC2)CC[N+]1(C)C	16000 nM	–
c1ccc(C2CCCN2c2nc3ccccc3[nH]2)cc1 (stereo not given)	1600 nM	–
CC(=O)O[C@H]1C[C@@H]2CC[C@@H]3[C@H](CC[C@@]4(C)[C@H]3CC[C@H]([N+]3(C)CCCCC3)[C@@H]4OC(C)=O)[C@@]2(C)C[C@@H]1[N+]1(C)CCCCC1 [PENUCURONIUM]	21000 nM	–
O=C(Nc1nc2ccccc2[nH]1)c1ccc(Cl)cc1	> 10000 nM	–
c1ccc(-c2ccc3c(c2)C(Nc2nc4ccccc4[nH]2)CCC3)cc1 (stereo not given)	600 nM	–
c1ccc(CNc2nc3ccccc3[nH]2)cc1	2700 nM	–
Clc1ccc(CNc2nc3ccccc3[nH]2)cc1	640 nM	–
c1ccc2c3c(ccc2c1)CCCC3Nc1nc2ccccc2[nH]1 (stereo not given)	31 nM	–
c1ccc2c(c1)CCC(Nc1nc3ccccc3[nH]1)C2 (stereo not given)	2000 nM	–
Cc1cc(NC2CCCCC2)nc(-n2nc(C)cc2C)n1	–	Activity [2]: Active
c1ccc(CCc2nc3ccccc3[nH]2)cc1	> 10000 nM	–
c1cc2cc(c1)C[n+]1ccc(c3ccccc31)NCc1ccc(cc1)CNc1cc[n+](c3ccccc13)C2	2.7 nM	–
CCn1c(=O)[nH]c2ccccc21	–	Activity [2]: Active
COc1ccc(C[C@H]2c3cc(OC)c(OC)cc3CC[N+]2(C)C)cc1OC [LAUDANOSINE METHIODIDE]	2600 nM	–
c1ccc(C2CCCCN2c2nc3ccccc3[nH]2)cc1 (stereo not given)	750 nM	–
COc1ccc(CC2c3cc(OC)c(OC)cc3CC[N+]2(C)CCC(=O)OCCCCCOC(=O)CC[N+]2(C)CCc3cc(OC)c(OC)cc3C2Cc2ccc(OC)c(OC)c2)cc1OC (stereo not given) [ATRACURIUM]	6400 nM	–
Clc1ccc(CNc2nc3ccccc3[nH]2)cc1Cl	200 nM	–
C[N+]1(C)CCc2cc3c(cc2[C@H]1[C@@H]1OC(=O)c2c1ccc1c2OCO1)OCO3	–	IC50 [1]: 7000 nM
COc1ccc2c(c1)C(Nc1nc3ccccc3[nH]1)CCC2 (stereo not given)	61 nM	–
Cc1cc(N)c2ccccc2[n+]1CCCCCCCCCC[n+]1c(C)cc(N)c2ccccc21 [DEQUALINIUM CHLORIDE]	180 nM	–
c1ccc2[nH]c(NC3CCCc4sccc43)nc2c1 (stereo not given)	540 nM	–
c1ccc2c(c1)CC(Nc1nc3ccccc3[nH]1)C2	1700 nM	–

Continued, in another order:

Kd [1]	SMILES	also measured
590 nM	c1ccc2c(c1)CCCCC2Nc1nc2ccccc2[nH]1 (stereo not given)	–
130 nM	c1ccc2c(c1)CCCC2Nc1nc2ccccc2[nH]1 (stereo not given)	–
> 10000 nM	c1ccc2c(c1)OCCC2Nc1nc2ccccc2[nH]1 (stereo not given)	–
20 nM	Cc1ccc2c(c1)C(Nc1nc3ccccc3[nH]1)CCC2 (stereo not given)	–
77 nM	c1ccc2c(c1)CCC[C@H]2Nc1nc2ccccc2[nH]1	inhibition (HEK293): 45%; Kd [8]: 100 nM; EC50 [9]: 440 nM; inhibition [10]: 75%; Kd [11]: 430 nM; EC50 [7]: 400 nM
170 nM	CC1CCc2ccccc2C1Nc1nc2ccccc2[nH]1 (stereo not given)	–
44 nM	Clc1cccc2c1CCCC2Nc1nc2ccccc2[nH]1 (stereo not given)	–
790 nM	c1ccc2c(c1)CCC2Nc1nc2ccccc2[nH]1 (stereo not given)	–
6500 nM	c1ccc2[nH]c(NC3CCCc4ccncc43)nc2c1 (stereo not given)	–
120 nM	Clc1ccc2c(c1)CCCC2Nc1nc2ccccc2[nH]1 (stereo not given)	–
17 nM	Clc1ccc2c(c1)C(Nc1nc3ccccc3[nH]1)CCC2 (stereo not given)	–
130 nM	c1ccc2c(c1)SCCC2Nc1nc2ccccc2[nH]1 (stereo not given)	–
11 nM	Brc1ccc2c(c1)C(Nc1nc3ccccc3[nH]1)CCC2 (stereo not given)	–
27 nM	Clc1cccc2c1C(Nc1nc3ccccc3[nH]1)CCC2 (stereo not given)	–
450 nM	c1ccc2c(c1)CCC[C@@H]2Nc1nc2ccccc2[nH]1	–
34 nM	Fc1ccc2c(c1)C(Nc1nc3ccccc3[nH]1)CCC2 (stereo not given)	–

Source: ChEMBL document CHEMBL1140213, “Synthesis and structure-activity relationship studies of 2-(N-substituted)-aminobenzimidazoles as potent negative gating modulators ofsmall conductance Ca2+-activated K+ channels” (J Med Chem, 2008)
